In brackets after ≈: the same amount, converted by molar mass.
Tests used:
[1] = tested on: Mycobacterium tuberculosis; test: Antibacterial activity against Mycobacterium tuberculosis H37Rv ATCC 27294T assessed as ofloxacin MIC at 0.5 ug/ml after 7 days by microdilution checkerboard assay; type: functional; settings: 168 h
Summary of the method: (§1)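 Two-dimensional checkerboard in H37Rv at 10^5 CFU/ml in MB7H9/OADC. Partner drug (amikacin, EtBr, isoniazid, ofloxacin or rifampin) two-fold serially diluted across columns 3-11. Test compound two-fold serially diluted down rows 2-6. Plates incubated 7 days at 37 °C, then MTT added overnight. […] Run in triplicate.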

[2] = tested on: Mycobacterium tuberculosis; test: Antibacterial activity against Mycobacterium tuberculosis H37Rv ATCC 27294T assessed as rifampin MIC at 0.25 ug/ml after 7 days by microdilution checkerboard assay; type: functional; settings: 168 h; summary of the method: as §1
[3] = tested on: Mycobacterium tuberculosis; test: Antibacterial activity against Mycobacterium tuberculosis H37Rv ATCC 27294T assessed as isoniazid MIC at 1 ug/ml after 7 days by microdilution checkerboard assay; type: functional; settings: 168 h; summary of the method: as §1
[4] = tested on: Mycobacterium tuberculosis; test: Antibacterial activity against Mycobacterium tuberculosis H37Rv ATCC 27294T assessed as isoniazid MIC at 0.25 ug/ml after 7 days by microdilution checkerboard assay; type: functional; settings: 168 h; summary of the method: as §1
[5] = tested on: Mycobacterium tuberculosis; test: Antibacterial activity against Mycobacterium tuberculosis H37Rv ATCC 27294T assessed as rifampin MIC at 1 ug/ml after 7 days by microdilution checkerboard assay; type: functional; settings: 168 h
Summary of the method: (§2)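 M. tuberculosis H37Rv grown in MB7H9 + 10% OADC at 37 °C to OD600 0.8; plates inoculated at 10^5 CFU/ml. Rifampicin two-fold serially diluted across columns, test compound two-fold diluted down rows (two-dimensional checkerboard). Sealed, 37 °C for seven days, then MTT added and incubated overnight. MIC read as no colour change. Triplicate.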

[6] = tested on: Mycobacterium tuberculosis; test: Antibacterial activity against Mycobacterium tuberculosis H37Rv ATCC 27294T assessed as ethidium bromide MIC at 0.5 ug/ml after 7 days by microdilution checkerboard assay; type: functional; settings: 168 h; summary of the method: as §1
[7] = tested on: Mycobacterium tuberculosis; test: Antibacterial activity against Mycobacterium tuberculosis H37Rv ATCC 27294T assessed as rifampin MIC at 8 ug/ml after 7 days by microdilution checkerboard assay; type: functional; settings: 168 h; summary of the method: as §2
[8] = tested on: Mycobacterium tuberculosis; test: Antibacterial activity against Mycobacterium tuberculosis H37Rv ATCC 27294T assessed as ethidium bromide MIC at 1 ug/ml after 7 days by microdilution checkerboard assay; type: functional; settings: 168 h; summary of the method: as §1
[9] = tested on: Mycobacterium tuberculosis; test: Antibacterial activity against Mycobacterium tuberculosis H37Rv ATCC 27294T assessed as ofloxacin MIC at 8 ug/ml after 7 days by microdilution checkerboard assay; type: functional; settings: 168 h; summary of the method: as §1
[10] = tested on: Mycobacterium tuberculosis; test: Antibacterial activity against Mycobacterium tuberculosis H37Rv ATCC 27294T assessed as amikacin MIC at 2 ug/ml after 7 days by microdilution checkerboard assay; type: functional; settings: 168 h; summary of the method: as §1
[11] = tested on: Mycobacterium tuberculosis; test: Antibacterial activity against Mycobacterium tuberculosis H37Rv ATCC 27294T assessed as rifampin MIC at 0.5 ug/ml after 7 days by microdilution checkerboard assay; type: functional; settings: 168 h; summary of the method: as §2
[12] = tested on: Mycolicibacterium smegmatis; test: Anti-tubercular activity against Mycobacterium smegmatis MC2 155 ATCC 700084 after 3 days by microdilution method; type: functional; settings: MC2 155 ATCC 700084, 72 h
Summary of the method: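 M. smegmatis mc2155 grown in MB7H9 + 10% OADC at 37 °C with shaking to OD600 0.8. Inoculum set to 0.5 McFarland, diluted 1:100, and mixed 1:1 with two-fold serial dilutions in MB7H9. Plates incubated 3 days at 37 °C with growth and sterility controls. MIC taken as the lowest concentration with no visible growth.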

[13] = tested on: Mycobacterium tuberculosis; test: Antibacterial activity against Mycobacterium tuberculosis H37Rv ATCC 27294T assessed as rifampin MIC at 0.12 ug/ml after 7 days by microdilution checkerboard assay; type: functional; settings: 168 h; summary of the method: as §1
[14] = tested on: Mycobacterium tuberculosis; test: Antibacterial activity against Mycobacterium tuberculosis H37Rv ATCC 27294T assessed as ethidium bromide MIC at 0.12 ug/ml after 7 days by microdilution checkerboard assay; type: functional; settings: 168 h; summary of the method: as §1
[15] = tested on: Mycobacterium tuberculosis; test: Antibacterial activity against Mycobacterium tuberculosis H37Rv ATCC 27294T assessed as ofloxacin MIC at 0.25 ug/ml after 7 days by microdilution checkerboard assay; type: functional; settings: 168 h; summary of the method: as §1
[16] = tested on: Mycobacterium tuberculosis; test: Antibacterial activity against Mycobacterium tuberculosis H37Rv ATCC 27294T assessed as ofloxacin MIC at 1 ug/ml after 7 days by microdilution checkerboard assay; type: functional; settings: 168 h; summary of the method: as §1
[17] = Cytotoxicity against human MDM assessed as cell viability after 3 days by Alamar blue dye-based fluorocytometric analysis relative to control; settings: 72 h
[18] = tested on: Mycobacterium tuberculosis; test: Antibacterial activity against Mycobacterium tuberculosis H37Rv ATCC 27294T assessed as isoniazid MIC at 4 ug/ml after 7 days by microdilution checkerboard; type: functional; settings: 168 h; summary of the method: as §1
[19] = tested on: Mycobacterium tuberculosis; test: Antibacterial activity against Mycobacterium tuberculosis H37Rv ATCC 27294T assessed as ethidium bromide MIC at 8 ug/ml after 7 days by microdilution checkerboard assay; type: functional; settings: 168 h; summary of the method: as §1
[20] = tested on: Mycobacterium tuberculosis; test: Antibacterial activity against Mycobacterium tuberculosis H37Rv ATCC 27294T assessed as ethidium bromide MIC at 0.25 ug/ml after 7 days by microdilution checkerboard assay; type: functional; settings: 168 h; summary of the method: as §1
[21] = tested on: Mycobacterium tuberculosis; test: Antibacterial activity against Mycobacterium tuberculosis H37Rv ATCC 27294T assessed as amikacin MIC at 4 ug/ml after 7 days by microdilution checkerboard assay; type: functional; settings: 168 h; summary of the method: as §1
[22] = tested on: Mycobacterium tuberculosis; test: Antibacterial activity against Mycobacterium tuberculosis H37Rv ATCC 27294T assessed as amikacin MIC at 8 ug/ml after 7 days by microdilution checkerboard assay; type: functional; settings: 168 h; summary of the method: as §1
[23] = tested on: Mycobacterium tuberculosis; test: Antibacterial activity against Mycobacterium tuberculosis H37Rv ATCC 27294T assessed as ethidium bromide MIC at 2 ug/ml after 7 days by microdilution checkerboard assay; type: functional; settings: 168 h; summary of the method: as §1
[24] = tested on: Mycobacterium tuberculosis; test: Antibacterial activity against Mycobacterium tuberculosis H37Rv ATCC 27294T assessed as ofloxacin MIC at 0.12 ug/ml after 7 days by microdilution checkerboard assay; type: functional; settings: 168 h; summary of the method: as §1
[25] = tested on: Mycobacterium tuberculosis; test: Anti-tubercular activity against Mycobacterium tuberculosis H37Rv ATCC 27294T after 7 days by mircodilution method; type: functional; settings: 168 h
Summary of the method: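 H37Rv grown static in MB7H9 + 10% OADC at 37 °C to OD600 0.8, then diluted to about 10^5 cells/ml. Mixed 1:1 with two-fold serial dilutions in MB7H9/OADC and incubated 7 days at 37 °C. MTT added to final 2.5% and plates incubated overnight. MIC is the lowest concentration with no colour change. Run in triplicate.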

[26] = tested on: Mycobacterium tuberculosis; test: Antibacterial activity against Mycobacterium tuberculosis H37Rv ATCC 27294T assessed as ethidium bromide MIC at 4 ug/ml after 7 days by microdilution checkerboard assay; type: functional; settings: 168 h; summary of the method: as §1
[27] = tested on: Mycobacterium tuberculosis; test: Antibacterial activity against Mycobacterium tuberculosis H37Rv ATCC 27294T assessed as isoniazid MIC at 0.12 ug/ml after 7 days by microdilution checkerboard assay; type: functional; settings: 168 h; summary of the method: as §1
[28] = tested on: Mycobacterium tuberculosis; test: Antibacterial activity against Mycobacterium tuberculosis H37Rv ATCC 27294T assessed as amikacin MIC at 0.12 ug/ml after 7 days by microdilution checkerboard assay; type: functional; settings: 168 h; summary of the method: as §1
[29] = tested on: Mycobacterium tuberculosis; test: Antibacterial activity against Mycobacterium tuberculosis H37Rv ATCC 27294T assessed as amikacin MIC at 0.5 ug/ml after 7 days by microdilution checkerboard assay; type: functional; settings: 168 h; summary of the method: as §1
[30] = tested on: Mycobacterium tuberculosis; test: Antibacterial activity against Mycobacterium tuberculosis H37Rv ATCC 27294T assessed as ofloxacin MIC at 4 ug/ml after 7 days by microdilution checkerboard assay; type: functional; settings: 168 h; summary of the method: as §1
[31] = tested on: Mycobacterium tuberculosis; test: Antibacterial activity against Mycobacterium tuberculosis H37Rv ATCC 27294T assessed as amikacin MIC at 1 ug/ml after 7 days by microdilution checkerboard assay; type: functional; settings: 168 h; summary of the method: as §1
[32] = tested on: Mycobacterium tuberculosis; test: Antibacterial activity against Mycobacterium tuberculosis H37Rv ATCC 27294T assessed as isoniazid MIC at 8 ug/ml after 7 days by microdilution checkerboard assay; type: functional; settings: 168 h; summary of the method: as §1
[33] = tested on: Mycobacterium tuberculosis; test: Antibacterial activity against Mycobacterium tuberculosis H37Rv ATCC 27294T assessed as ofloxacin MIC at 2 ug/ml after 7 days by microdilution checkerboard assay; type: functional; settings: 168 h; summary of the method: as §1
[34] = tested on: Mycobacterium tuberculosis; test: Antibacterial activity against Mycobacterium tuberculosis H37Rv ATCC 27294T assessed as rifampin MIC at 4 ug/ml after 7 days by microdilution checkerboard assay; type: functional; settings: 168 h; summary of the method: as §2
[35] = tested on: Mycobacterium tuberculosis; test: Antibacterial activity against Mycobacterium tuberculosis H37Rv ATCC 27294T assessed as isoniazid MIC at 2 ug/ml after 7 days by microdilution checkerboard assay; type: functional; settings: 168 h; summary of the method: as §1
[36] = tested on: Mycobacterium tuberculosis; test: Antibacterial activity against Mycobacterium tuberculosis H37Rv ATCC 27294T assessed as rifampin MIC at 2 ug/ml after 7 days by microdilution checkerboard assay; type: functional; settings: 168 h; summary of the method: as §2
[37] = tested on: Mycobacterium tuberculosis; test: Antibacterial activity against Mycobacterium tuberculosis H37Rv ATCC 27294T assessed as isoniazid MIC at 0.5 ug/ml after 7 days by microdilution checkerboard assay; type: functional; settings: 168 h; summary of the method: as §1
[38] = tested on: Mycobacterium tuberculosis; test: Antibacterial activity against Mycobacterium tuberculosis H37Rv ATCC 27294T assessed as amikacin MIC at 0.25 ug/ml after 7 days by microdilution checkerboard assay; type: functional; settings: 168 h; summary of the method: as §1

SMILES | MIC [1] [µg/mL] | MIC [2] [µg/mL] | MIC [3] [µg/mL] | MIC [4] [µg/mL] | MIC [5] [µg/mL] | MIC [6] [µg/mL] | MIC [7] [µg/mL] | MIC [8] [µg/mL] | MIC [9] [µg/mL] | MIC [10] [µg/mL] | MIC [11] [µg/mL] | MIC [12] [µg/mL] | MIC [13] [µg/mL] | MIC [14] [µg/mL] | MIC [15] [µg/mL] | MIC [16] [µg/mL] | IC50 [17] [µg/mL] | MIC [18] [µg/mL] | MIC [19] [µg/mL] | MIC [20] [µg/mL] | further results
CCCSc1nnc(COc2ccccc2C2=NOC(c3ccc(Cl)cc3Cl)C2)n1NC(C)=O (stereo unspecified) | 1 | 0.0312 | 0.05 | 0.1 | 0.0156 | 12.5 | 0.0156 | 6.25 | 0.0156 | 0.25 | 0.0312 | 1 (≈ 1.92 µM) | 0.0625 | 12.5 | 1 | 0.25 | 128 (≈ 245 µM) | 0.00312 | 0.195 | 12.5 | MIC [21]: 0.25 µg/mL; MIC [22]: 0.0312 µg/mL; MIC [23]: 0.781 µg/mL; MIC [24]: 1 µg/mL; MIC [25]: 4 µg/mL (≈ 7.69 µM); MIC [26]: 0.195 µg/mL; MIC [27]: 0.1 µg/mL; MIC [28]: 1 µg/mL; MIC [29]: 1 µg/mL; MIC [30]: 0.0156 µg/mL; MIC [31]: 1 µg/mL; MIC [32]: 0.00078 µg/mL; MIC [33]: 0.0312 µg/mL; MIC [34]: 0.0156 µg/mL; MIC [35]: 0.0125 µg/mL; MIC [36]: 0.0156 µg/mL; MIC [37]: 0.1 µg/mL; MIC [38]: 1 µg/mL
CSc1ccc2c(c1)N(CCC1CCCCN1C)c1ccccc1S2 (stereo unspecified) [THIORIDAZINE] | 1 | 0.5 | 0.1 | 0.1 | 0.5 | 6.25 | 0.0156 | 6.25 | 0.0312 | 1 | 0.5 | 31 (≈ 83.7 µM) | 1 | 12.5 | 2 | 1 | 5.5 (≈ 14.8 µM) | 0.0125 | 0.195 | 12.5 | MIC [21]: 0.25 µg/mL; MIC [22]: 0.0312 µg/mL; MIC [23]: 3.12 µg/mL; MIC [24]: 2 µg/mL; MIC [25]: 16 µg/mL (≈ 43.2 µM); MIC [26]: 1.56 µg/mL; MIC [27]: 0.1 µg/mL; MIC [28]: 1 µg/mL; MIC [29]: 1 µg/mL; MIC [30]: 1 µg/mL; MIC [31]: 1 µg/mL; MIC [32]: 0.00156 µg/mL; MIC [33]: 1 µg/mL; MIC [34]: 0.5 µg/mL; MIC [35]: 0.1 µg/mL; MIC [36]: 0.5 µg/mL; MIC [37]: 0.1 µg/mL; MIC [38]: 1 µg/mL

Reference: ChEMBL document CHEMBL3758168, “Hybrid triazoles: Design and synthesis as potential dual inhibitor of growth and efflux inhibition in tuberculosis” (Eur J Med Chem, 2016)
